According to ChEMBL document CHEMBL4229301, “Open-source discovery of chemical leads for next-generation chemoprotective antimalarials” (2018):

Test: Luciferase/luciferin-expressing antifolate-resistant parasites were used to infect a culture of HepG2 cells that were pre-incubated with compounds. Infected hepatocytes emit light due to the luciferase reaction. Assay results are presented as the percent inhibition of light emission compared to control. […]
Assay type: functional
Conditions: Plasmodium berghei, sporozoite; for IC50: read-out: LUCIFERASE INFECTION ASSAY - IC50; for IC90: read-out: LUCIFERASE INFECTION ASSAY - IC90
In short: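 HepG2-A16-CD81EGFP cells (3x10³/well) were seeded 20-26 h before infection, and compound was added 18 h before infection (0.5% DMSO final; library screened at 0.250-39 µM, average 10 µM). Each well received 1x10³ P. berghei GFP-Luc sporozoites from A. stephensi salivary glands, then plates were spun at 330xg for 3 min. After 48 h at 37°C, 5% CO₂, BrightGlo luminescence was read and normalized to 64 DMSO and 64 10 µM atovaquone wells.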

[1] = PBLUC_HILL_SLOPE 1.68, PBLUC_R_SQUARED 0.822
[2] = PBLUC_HILL_SLOPE 1.94, PBLUC_R_SQUARED 0.789
[3] = PBLUC_HILL_SLOPE 1.77, PBLUC_R_SQUARED 0.431

Q: With c1ccc(CNc2nc(Nc3ccccc3)nc3ccccc23)cc1 as the compound, how does the IC50 [1] read?
A: The IC50 was 0.476 µM.

Q: And the IC90 [1]?
A: The IC90 was 1.76 µM.

Q: For N=c1c2ccccc2nnn1-c1cccc(C(F)(F)F)c1, which IC50 [2] is on record?
A: Its IC50 is 0.796 µM.

Q: And the IC90 [2]?
A: Its IC90 is 2.47 µM.

Q: With Cc1cc(Nc2ccc(Cl)cc2)n2nc(C(F)(F)F)nc2n1 as the compound, how does the IC50 [3] read?
A: The IC50 was 1.54 µM.

Q: And the IC90 [3]?
A: Its IC90 is 5.32 µM.
